From ChEMBL document CHEMBL2010670, “Discovery of a clinical stage multi-kinase inhibitor sodium (E)-2-{2-methoxy-5-[(2',4',6'-trimethoxystyrylsulfonyl)methyl]phenylamino}acetate (ON 01910.Na): synthesis, structure-activity relationship, and biological activity” (J Med Chem, 2011) come the findings set out here.

One assay concerns DU-145. Put plainly: Cytotoxicity against human DU145 cells after 96 hrs by trypan blue exclusion assay. The assay is classed as functional, cell-based. Particulars: Homo sapiens, DU-145, 96 h. In short, it runs like this:
(§1)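 Cells grown in DMEM or RPMI with 10% FBS and penicillin-streptomycin, seeded at 1.0 × 10⁵ cells/mL/well in 6-well dishes. Compound added at a range of concentrations 24 h after seeding. Viable cells counted by trypan blue exclusion from duplicate wells after 96 h of exposure; dose-response end point.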

For another assay, the system named is K562. Put plainly: Cytotoxicity against human K562 cells after 96 hrs by trypan blue exclusion assay. The class given is functional, cell-based. The following applies: Homo sapiens, K562, 96 h. The essentials:
as §1

The IC50 is the concentration that gives 50% inhibition. Higher therefore signals lower potency.

As to `COc1cc(OC)c(/C=C/S(=O)(=O)Cc2ccc(OC)cc2[N+](=O)[O-])c(OC)c1`, the IC50 in the assay on DU-145 and with K562 was 20 µM throughout.
For `COC(=O)[C@H](C)Nc1cc(CS(=O)(=O)/C=C/c2c(OC)cc(OC)cc2OC)ccc1OC`, the IC50 in the assay with DU-145 worked out at 0.75 µM; in the assay with K562, 0.2 µM.
Consider `COc1ccc(CS(=O)(=O)/C=C/c2cc(OC)c(OC)c(OC)c2)cc1NCC(=O)O`, for which the IC50 with DU-145 amounted to 5 µM; with K562 it was 3 µM.
For `COc1ccc(OC)c(/C=C/S(=O)(=O)Cc2ccc(OC)c(N)c2)c1`, the half-inhibitory concentration (IC50) in the assay on DU-145 and in the assay with K562 was 0.75 µM in each case.
On to `COc1cc(OC)c(/C=C/S(=O)(=O)Cc2ccc(OC)c([N+](=O)[O-])c2)c(OC)c1`, for which the half-inhibitory concentration (IC50) in the assay with DU-145 and with K562 was 2.5 µM in each case.
Consider `COc1ccc(CS(=O)(=O)/C=C/c2c(OC)cccc2OC)c([N+](=O)[O-])c1`, for which the concentration for half-maximal inhibition (IC50) with DU-145 and with K562 was 50 µM each time.
For the molecule `COC(=O)C(Nc1cc(CS(=O)(=O)/C=C/c2c(OC)cc(OC)cc2OC)ccc1OC)c1ccccc1` (configuration not stated), the IC50 came out at 0.075 µM in the assay with DU-145 and 0.03 µM in the assay with K562.
Turning to `COc1ccc(CS(=O)(=O)/C=C/c2cc(F)c(F)cc2F)cc1N`, the half-inhibitory concentration (IC50) was determined as 5 µM with DU-145 and 15 µM in the assay on K562.
The corresponding values for `COc1cc(OC)c(/C=C/S(=O)(=O)Cc2ccc(F)c(N)c2)c(OC)c1` are 2.5 µM and 2.5 µM.
Consider `COc1cc(OC)c(/C=C/S(=O)(=O)Cc2ccc(F)c([N+](=O)[O-])c2)c(OC)c1`, for which the IC50 in the assay on DU-145 and with K562 was 25 µM in each case.
In the case of `COc1cc(OC)c(/C=C/S(=O)(=O)Cc2ccc(OC)c(NC(C(=O)O)c3ccccc3)c2)c(OC)c1` (configuration not stated), the 50% inhibitory concentration (IC50) in the assay on DU-145 came to 0.02 µM; in the assay with K562, 0.015 µM.
The corresponding values for `COC(=O)C(Nc1cc(CS(=O)(=O)/C=C/c2c(OC)cc(OC)cc2OC)ccc1OC)c1ccc(Br)cc1` (configuration not stated) are 0.3 µM and 0.2 µM.
The corresponding values for `COc1ccc(CS(=O)(=O)/C=C/c2c(OC)cc(O)cc2OC)cc1[N+](=O)[O-]` are 5 µM and 5 µM.
Take `COc1ccc(CS(=O)(=O)/C=C/c2c(OC)cccc2OC)cc1[N+](=O)[O-]`: the concentration for half-maximal inhibition (IC50) in the assay on DU-145 and with K562 was 20 µM in each case.
Turning to `COc1cc(OC)c(/C=C/SCc2ccc(OC)c([N+](=O)[O-])c2)c(OC)c1`, the IC50 in the assay on DU-145 and in the assay on K562 was 5 µM in each case.
Consider `COc1ccc(C(Nc2cc(CS(=O)(=O)/C=C/c3c(OC)cc(OC)cc3OC)ccc2OC)C(=O)O)cc1` (configuration not stated), for which the IC50 in the assay with DU-145 worked out at 0.1 µM; with K562, 0.015 µM.
